In ChEMBL document CHEMBL4732034, “Amino alcohol acrylonitriles as broad spectrum and tumour selective cytotoxic agents” (RSC Med Chem, 2021):

Experiments:
[1] = target: T1, Aryl hydrocarbon receptor (Homo sapiens, UniProt P35869); assay: Activation of AhR in human HT29-Lucia cells expressing secreted Lucia luciferase reporter gene assessed as increase in receptor transactivation by measuring fold increase in reporter activity at 5 uM measured after 48 hrs by luciferase reporter gene assay relative to control; format: cell-based; settings: HT-29, human, read-out: FC
T1 sequence (P35869 whole entry): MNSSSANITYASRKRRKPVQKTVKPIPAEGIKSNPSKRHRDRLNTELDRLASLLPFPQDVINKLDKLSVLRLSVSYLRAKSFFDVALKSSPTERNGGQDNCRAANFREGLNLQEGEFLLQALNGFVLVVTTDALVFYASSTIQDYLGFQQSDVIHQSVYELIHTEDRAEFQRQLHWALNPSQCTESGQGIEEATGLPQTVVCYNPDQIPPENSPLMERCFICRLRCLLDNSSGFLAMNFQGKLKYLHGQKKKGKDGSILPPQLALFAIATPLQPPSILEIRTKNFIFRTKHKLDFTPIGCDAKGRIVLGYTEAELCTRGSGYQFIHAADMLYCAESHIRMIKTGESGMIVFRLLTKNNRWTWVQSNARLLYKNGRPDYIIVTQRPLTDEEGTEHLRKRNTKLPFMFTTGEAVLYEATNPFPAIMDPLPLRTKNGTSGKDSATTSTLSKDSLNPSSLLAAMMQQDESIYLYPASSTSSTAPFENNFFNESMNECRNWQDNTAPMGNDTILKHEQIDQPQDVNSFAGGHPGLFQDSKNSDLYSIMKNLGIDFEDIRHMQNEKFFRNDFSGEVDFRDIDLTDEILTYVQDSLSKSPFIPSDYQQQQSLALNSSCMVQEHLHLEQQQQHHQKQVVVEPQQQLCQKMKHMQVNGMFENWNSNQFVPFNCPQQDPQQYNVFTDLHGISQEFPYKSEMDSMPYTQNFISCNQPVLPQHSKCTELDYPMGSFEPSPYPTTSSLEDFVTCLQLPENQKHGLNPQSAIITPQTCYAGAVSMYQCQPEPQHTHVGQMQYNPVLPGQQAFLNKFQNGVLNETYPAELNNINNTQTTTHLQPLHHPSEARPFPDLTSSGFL
Summary of the method: (§1)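 HT29-Lucia cells (stable secreted Lucia luciferase reporter under a minimal promoter with the human CYP1A1 regulatory sequence, six DREs) were grown without antibiotics for 24 h before compound addition. At 24 and 48 h, supernatant was read by luminescence with QUANTI-Luc. Assays were run twice, and values are fold-change versus DMSO-treated cells. FICZ and CH223191 (5 μM) were included as controls.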

[2] = target: T1, Aryl hydrocarbon receptor; assay: Activation of AhR in human HT29-Lucia cells expressing secreted Lucia luciferase reporter gene assessed as increase in receptor transactivation by measuring fold increase in reporter activity at 5 uM measured after 24 hrs by luciferase reporter gene assay relative to control; format: cell-based; settings: HT-29, human, read-out: FC; summary of the method: as §1
U-87 MG = assay: Cytotoxicity against human U87 cells assessed as growth inhibition measured after 72 hrs by SRB assay; format: functional, U-87MG ATCC
Summary of the method: (§2)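 Cancer lines were kept in DMEM with 10% FBS and glutamine at 37 °C, 5% CO2, and seeded at 2500–4000 cells per well in duplicate. Compound (from 40 mM DMSO stocks) was added 24 h after plating and left for 72 h. Cells were TCA-fixed, stained with SRB and read at 540 nm. GI50 came from an eight-point dose-response, using the change from day-0 optical density, with three to four independent replicates.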

A2780 = assay: Cytotoxicity against human A2780 cells assessed as growth inhibition measured after 72 hrs by SRB assay; format: functional; summary of the method: as §2
NCI-H460 = assay: Cytotoxicity against human H460 cells assessed as growth inhibition measured after 72 hrs by SRB assay; format: functional; summary of the method: as §2
A-431 = assay: Cytotoxicity against human A431 cells assessed as growth inhibition measured after 72 hrs by SRB assay; format: functional; summary of the method: as §2
DU-145 = assay: Cytotoxicity against human DU-145 cells assessed as growth inhibition measured after 72 hrs by SRB assay; format: functional; summary of the method: as §2
BE(2)-C = assay: Cytotoxicity against human BE2C cells assessed as growth inhibition measured after 72 hrs by SRB assay; format: functional; summary of the method: as §2
[3] = Cytotoxicity against human SJG2 cells assessed as growth inhibition measured after 72 hrs by SRB assay; format: functional; settings: SJ-G2; summary of the method: as §2
MIA PaCa-2 = assay: Cytotoxicity against human MIA cells assessed as growth inhibition measured after 72 hrs by SRB assay; format: functional; summary of the method: as §2
HT-29 = assay: Cytotoxicity against human HT29 cells assessed as growth inhibition measured after 72 hrs by SRB assay; format: functional; summary of the method: as §2
MCF7 = assay: Cytotoxicity against human MCF-7 cells assessed as growth inhibition measured after 72 hrs by SRB assay; format: functional; summary of the method: as §2
[4] = Cytotoxicity against human MCF10A cells assessed as growth inhibition measured after 72 hrs by SRB assay; format: cell-based, MCF-10A
[5] = Selectivity index, ratio of GI50 for human MCF10A cells to GI50 for human A2780 cells by SRB assay; format: toxicity; settings: MCF10A cells versus A2780 cells, read-out: RatioGI50
Summary of the method: (§3)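 Fold selectivity is the MCF10A GI50 divided by the cancer-line GI50. Each GI50 is from the 72 h SRB assay: eight-point dose-response, day-0 optical density baseline, three to four separate replicates.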

MDA-MB-468 = assay: Cytotoxicity against human MDA-MB-468 cells assessed as growth inhibition measured after 72 hrs by SRB assay; format: functional; summary of the method: as §2
T47D = assay: Cytotoxicity against human T47D cells assessed as growth inhibition measured after 72 hrs by SRB assay; format: functional; summary of the method: as §2
[6] = target: T1, Aryl hydrocarbon receptor; assay: Activation of AhR in human HT29-Lucia cells expressing secreted Lucia luciferase reporter gene assessed as increase in receptor transactivation by measuring fold increase in reporter activity at 25 uM measured after 24 hrs by luciferase reporter gene assay relative to control; format: cell-based; settings: HT-29, human, read-out: FC; summary of the method: as §1
CYP1A1 = target: T2, CYP1A1 (Homo sapiens, UniProt P35869); assay: Activation of AhR in human MDA-MB-468 cells assessed as fold increase in CYP1A1 mRNA expression at 5 uM measured after 8 hrs by qPCR assay relative to control; format: cell-based; settings: read-out: FC
T2 sequence (P35869 whole entry): T1 sequence (P35869 whole entry)
Summary of the method: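 MDA-MB-468 cells were exposed for 8 h, then total RNA was extracted. CYP1A1 was quantified by qPCR with β2M as reference: 95 °C for 5 min, then 40 cycles of 95 °C for 5 s and 60 °C for 10 s. Fold change was calculated by the comparative Ct method.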

[7] = Selectivity index, ratio of GI50 for human MCF10A cells to GI50 for human MCF-7 cells by SRB assay; format: toxicity; settings: MCF10A cells versus MCF-7 cells, read-out: RatioGI50; summary of the method: as §3
[8] = Selectivity index, ratio of GI50 for human MCF10A cells to GI50 for human MDA-MB-468 cells by SRB assay; format: toxicity; settings: MCF10A cells versus MDA-MB-468 cells, read-out: RatioGI50; summary of the method: as §3
[9] = Selectivity index, ratio of GI50 for human MCF10A cells to GI50 for human T47D cells by SRB assay; format: toxicity; settings: MCF10A cells versus T47D cells, read-out: RatioGI50; summary of the method: as §3
[10] = target: T1, Aryl hydrocarbon receptor; assay: Activation of AhR in human HT29-Lucia cells expressing secreted Lucia luciferase reporter gene assessed as increase in receptor transactivation by measuring fold increase in reporter activity at 25 uM measured after 48 hrs by luciferase reporter gene assay relative to control; format: cell-based; settings: HT-29, human, read-out: FC; summary of the method: as §1
[11] = Selectivity index, ratio of GI50 for human MCF10A cells to GI50 for human H460 cells by SRB assay; format: toxicity; settings: MCF10A cells versus H460 cells, read-out: RatioGI50; summary of the method: as §3

| SMILES | GI50 (U-87 MG) | GI50 (A2780) | GI50 (NCI-H460) | GI50 (A-431) | GI50 (DU-145) | GI50 (BE(2)-C) | GI50 [3] | GI50 (MIA PaCa-2) | GI50 (HT-29) | GI50 (MCF7) | GI50 at 72 h [4] | other results |
| --- | --- | --- | --- | --- | --- | --- | --- | --- | --- | --- | --- | --- |
| Cc1ccccc1/N=N/c1ccc(NC(=O)c2ccnn2C)c(C)c1 |  |  |  |  |  |  |  |  |  |  |  | fold induction at 5 µM [1]: 0.59; fold induction at 5 µM [2]: 0.69 |
| O=Cc1c2[nH]c3ccccc3c2cc2[nH]c3ccccc3c12 |  |  |  |  |  |  |  |  |  |  |  | fold induction at 5 µM [1]: 4.82; fold induction at 5 µM [2]: 2.85 |
| N#C/C(=C\c1ccc(OCC(O)CNc2ccccc2)cc1)c1ccc(Cl)c(Cl)c1 (racemic) | 26 µM | 4.4 µM | 14 µM | 16 µM | 22 µM | 13 µM | 18 µM | 17 µM | 10 µM | 13 µM | 18 µM | selectivity ratio [5]: 4 |
| N#C/C(=C\c1ccc(OCC(O)CN2CCN(c3ccc(C#N)cc3)CC2)cc1)c1ccc(Cl)c(Cl)c1 (racemic) | > 50 µM | 15 µM | > 50 µM | 20 µM | 17 µM | 31 µM | > 50 µM | > 50 µM | 50 µM | 5.8 µM | 47 µM | GI50 (MDA-MB-468): 6 µM; GI50 (T47D): 2.3 µM; fold induction at 25 µM [6]: 1.69; fold induction at 8 h, 5 µM (CYP1A1): 7.6; selectivity ratio [7]: 8.1; selectivity ratio [8]: 7.8; selectivity ratio [9]: 20; fold induction at 25 µM [10]: 1.84 |
| CC(=O)N1CCN(CC(O)COc2ccc(/C=C(\C#N)c3ccc(Cl)c(Cl)c3)cc2)CC1 (racemic) | 21 µM | 6.9 µM | 14 µM | 10 µM | 15 µM | 11 µM | 13 µM | 16 µM | 8.6 µM | 5.3 µM | 16 µM | GI50 (MDA-MB-468): 5.9 µM; GI50 (T47D): 6.8 µM; selectivity ratio [7]: 3; selectivity ratio [8]: 2.7; selectivity ratio [9]: 2.3 |
| N#C/C(=C\c1ccc(OCC(O)CN2CCN(c3ccc(Br)cc3)CC2)cc1)c1ccc(Cl)c(Cl)c1 (racemic) | > 50 µM | 14 µM | > 50 µM | > 50 µM | 31 µM | 40 µM | 21 µM | 57 µM | 16 µM | 24 µM | 49 µM | selectivity ratio [5]: 3.5 |
| N#C/C(=C\c1ccc(OCC(O)CN2CCN(c3ccccc3F)CC2)cc1)c1ccc(Cl)c(Cl)c1 (racemic) | 20 µM | 17 µM | 1.6 µM | 14 µM | 18 µM | 21 µM | 18 µM | 24 µM | 5.4 µM | 11 µM | 15 µM | selectivity ratio [11]: 9.3 |
